The source made the active and inactive calls. The rule behind the calls is not given here.
How the values were obtained:
[1] = tested on: Plasmodium falciparum; experiment: Antiplasmodial activity against synchronous gametocyte early stage of Plasmodium falciparum 3D7 harboring luc7 incubated for 72 hrs by ONE-Glo luciferase assay; format: functional, organism-based; settings: 3D7, 72 h
Summary of the method: (§1)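 Gametocytes of P. falciparum 3D7 luc7 induced by nutrient starvation, cultured in heparin medium to remove asexual stages, Percoll-purified as early (II–III) or late (IV–V) stage. 50,000 gametocytes/well exposed 72 h to a 19-point gradient, 0.038 nM–10 μM. ONE-Glo luciferase read after 5 min. EC50 by nonlinear curve fit; three experiments.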

[2] = Resistant index, ratio of EC50 for antiplasmodial activity against chloroquine-resistant Plasmodium falciparum Dd2 to antiplasmodial activity against chloroquine-sensitive Plasmodium falciparum 3D7; format: functional
[3] = tested on: Plasmodium falciparum; experiment: Antiplasmodial activity against chloroquine-resistant Plasmodium falciparum Dd2 infected in human erythrocytes assessed as reduction in microbial growth after 72 hrs by SYBR green I staining based fluorescence assay; format: functional, organism-based; settings: Dd2, Erythrocyte
Summary of the method: (§2)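 SYBR Green I assay: twofold serial dilutions on P. falciparum cultures at 1% parasitemia, 1% hematocrit, 37 °C, 5% CO₂, 72 h, max 0.1% DMSO. DMSO and CQ as growth and inhibition controls. Plates frozen at −80 °C, thawed, lysed in Tris/saponin/EDTA/Triton buffer with 0.01% SYBR Green I, 1 h dark at room temperature. Fluorescence read at 485 ex/530 em. EC50 by nonlinear dose–response fit.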

[4] = tested on: Plasmodium falciparum; experiment: Antiplasmodial activity against chloroquine-sensitive Plasmodium falciparum 3D7 infected in human erythrocytes assessed as reduction in microbial growth after 72 hrs by SYBR green I staining based fluorescence assay; format: functional, organism-based; settings: 3D7, Erythrocyte; summary of the method: as §2
[5] = tested on: HepG2; experiment: Cytotoxicity against human HepG2 cells assessed as reduction in cell viability after 48 hrs by MTS assay; format: cell-based; settings: HepG2, 48 h
Summary of the method: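 HepG2 cells were seeded at 2250 per well and grown 24 h at 37 °C, 5% CO₂. Serial dilutions starting at 25 μM were added for a further 48 h. MTS was then added for 3 h at 37 °C and absorbance read at 490 nm. EC₅₀ came from nonlinear dose–response fits.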

[6] = Selectivity index, ratio of EC50 for cytotoxicity against human HepG2 cells to antiplasmodial activity against chloroquine-resistant Plasmodium falciparum Dd2; format: toxicity, cell-based; settings: read-out: Ratio EC50
[7] = Stability of compound in mouse liver microsomes assessed as parent compound remaining at 1 uM after 60 mins in presence of NADPH by LC-MS analysis; format: ADME, Microsome; settings: 1 h
Summary of the method: (§3)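 Mouse liver microsomes (0.5 mg/mL final protein) in 0.1 M phosphate, pH 7.4, with compound at 1 μM, 37 °C with shaking. Aliquots were quenched in cold acetonitrile and centrifuged; LC–MS gave parent peak area at 60 min relative to 0 min.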

[8] = Half life in mouse liver microsomes at 1 uM after 60 mins in presence of NADPH by LC-MS analysis; format: ADME, Microsome; settings: 1 h; summary of the method: as §3
[9] = Intrinsic clearance in mouse liver microsomes assessed as parent compound at 1 uM after 60 mins in presence of NADPH by LC-MS analysis; format: ADME, Microsome; summary of the method: as §3
[10] = tested on: Plasmodium falciparum; experiment: Antiplasmodial activity against late trophozoite synchronized chloroquine-resistant Plasmodium falciparum Dd2 reduction in microbial growth at 5 times of EC50 after 12 hrs by Giemsa staining-based microscopic analysis; format: functional, organism-based
Summary of the method: (§4)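 Dd2 cultures tightly synchronized by magnetic separation and sorbitol were dosed at 5 × EC50 at 6, 18, 30 or 42 h post-invasion. Controls: DHA 50 nM, atovaquone 6.6 nM, DMSO 0.1%. Sampled every 12 h for Giemsa thin smears and for flow cytometry: glutaraldehyde/paraformaldehyde fixation, Triton permeabilization, RNAse, 500 nM YOYO-1, 500,000 events/sample. Three independent biological replicates.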

[11] = tested on: Plasmodium falciparum; experiment: Antiplasmodial activity against late trophozoite synchronized chloroquine-resistant Plasmodium falciparum Dd2 reduction in microbial growth at 5 times of EC50 after 12 hrs by YOYO-1 staining-based flow cytometric analysis; format: functional, organism-based; summary of the method: as §4
[12] = tested on: Plasmodium falciparum; experiment: Parasiticidal activity against chloroquine-resistant Plasmodium falciparum Dd2 infected in RBC assessed as reduction in parasitemia at 5 times of EC50 incubated for 6 to 48 hrs followed by compound washout and then incubated for 96 hrs by Giemsa staining based microscopic analysis; format: functional, organism-based; settings: time hrs 6-48
Summary of the method: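 Controls: 0.15% DMSO, DHA 50 nM, atovaquone 6.6 nM. Drug removed by three RPMI washes, then parasitemia followed daily for 96 h by Giemsa thin smears. Three independent biological replicates.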

[13] = tested on: Plasmodium falciparum; experiment: Antiplasmodial activity against synchronous gametocyte late stage of Plasmodium falciparum 3D7 harboring luc7 incubated for 72 hrs by ONE-Glo luciferase assay; format: functional, organism-based; settings: 3D7, 72 h; summary of the method: as §1
[14] = tested on: Hemozoin; experiment: Inhibition of beta-hematin formation after 16 hrs by inverted microscopic analysis; settings: dose microM 12.5-200, time 16.0 hrs
Summary of the method: (§5)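 Hemin (2 mM stock in 0.1 M NaOH; 100 μM final), propionate buffer pH 5.2 and sonicated phosphatidylcholine were incubated with a compound concentration series for 16 h at 37 °C with gentle shaking. Crystals were imaged by inverted microscope before quenching with 7.5% SDS in bicarbonate, pH 9.1. Free hemin was measured at 405 nm against a 0–16 μM calibration. Three independent experiments.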

[15] = tested on: Plasmodium berghei; experiment: Antiplasmodial activity against Plasmodium berghei ANKA expressing luciferase infected in Swiss Webster mouse at 100 mg/kg, po for 5 days using monophosphate salt form of compound by luminescence based assay; format: functional, organism-based; settings: time 5.0 day
Summary of the method: (§6)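 Female Swiss Webster mice got 10³ RBC infected with luciferase-expressing P. berghei ANKA. From 48 h post-infection, groups of five were gavaged once daily for 5 days in 2% methylcellulose/0.5% Tween 80, against a vehicle control. On day 7, mice received 150 mg/kg D-luciferin in PBS, and bioluminescence was imaged by IVIS as a measure of parasite load.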

[16] = tested on: Plasmodium berghei; experiment: Antiplasmodial activity against Plasmodium berghei ANKA expressing luciferase infected in Swiss Webster mouse at 25 mg/kg, po for 5 days using monophosphate salt form of compound by luminescence based assay; format: functional, organism-based; settings: time 5.0 day; summary of the method: as §6
[17] = tested on: Plasmodium falciparum; experiment: Potency index, ratio of EC50 for UCF501 to test compound EC50 for antiplasmodial activity against chloroquine-resistant Plasmodium falciparum Dd2 infected in human erythrocytes assessed as reduction in microbial growth after 72 hrs by SYBR green I staining based fluorescence assay; format: functional, Erythrocyte; summary of the method: as §2
[18] = tested on: Plasmodium falciparum; experiment: Antiplasmodial activity against synchronized chloroquine-resistant Plasmodium falciparum Dd2 reduction in microbial growth 5 times of EC50 treated with compound at 6 to 30 hrs post infection measured after 12 hrs by Giemsa staining-based microscopic analysis; format: functional, organism-based; summary of the method: as §4
[19] = tested on: Plasmodium falciparum; experiment: Antiplasmodial activity against synchronized chloroquine-resistant Plasmodium falciparum Dd2 reduction in microbial growth 5 times of EC50 treated with compound at 6 to 30 hrs post infection measured after 12 hrs by YOYO-1 staining-based flow cytometric analysis; format: functional, organism-based; summary of the method: as §4
[20] = tested on: Plasmodium falciparum; experiment: Antiplasmodial activity against synchronized chloroquine-resistant Plasmodium falciparum Dd2 reduction in microbial growth at 5 times of EC50 treated with compound at 42 hrs post infection measured after 12 hrs by Giemsa staining-based microscopic analysis; format: functional, organism-based; summary of the method: as §4
[21] = tested on: Plasmodium falciparum; experiment: Antiplasmodial activity against synchronized chloroquine-resistant Plasmodium falciparum Dd2 reduction in microbial growth 5 times of EC50 treated with compound at 42 hrs post infection measured after 12 hrs by YOYO-1 staining-based flow cytometric analysis; format: functional, organism-based; summary of the method: as §4
[22] = tested on: Plasmodium falciparum; experiment: Induction of morphological changes in chloroquine-resistant Plasmodium falciparum Dd2 assessed as appearance of membrane-bound structure at 5 times of EC50 measured after 1.5 to 12 hrs by TEM analysis; format: functional, organism-based; settings: time hrs 1.5-12
Summary of the method: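 Fixed in 2% paraformaldehyde/2.5% glutaraldehyde in cacodylate pH 7.4, post-fixed in 1% OsO₄, en bloc 1% uranyl acetate, ethanol-dehydrated, Eponate-embedded. 95 nm sections stained with uranyl acetate/lead citrate for TEM.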

[23] = tested on: Hemozoin; experiment: Inhibition of beta-hematin formation at 12.5 to 200 uM after 16 hrs by inverted microscopic analysis; settings: dose microM 12.5-200, time 16.0 hrs; summary of the method: as §5
[24] = tested on: Plasmodium berghei; experiment: Antiplasmodial activity against Plasmodium berghei ANKA expressing luciferase infected in BALB/c mouse assessed as mean survival days at 100 mg/kg, po for 4 days using monophosphate salt form of compound (reference value: 8 day); format: functional; settings: time 4 day
[25] = Toxicity in BALB/c mouse infected with Plasmodium berghei ANKA expressing luciferase assessed as hunched posture at 25 to 100 mg/kg, po for 4 days measured up to 30 days; format: organism-based; settings: in vivo, 96 h, dose 25-100 mg/kg, time 4 day
Summary of the method: (§7)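 Female BALB/c mice (10 weeks, ~20 g), five per group, were inoculated i.p. with 10⁶ P. berghei ANKA 676m1cl1-parasitized RBC. Oral gavage in 2% methylcellulose/0.5% Tween 80, once daily for 4 days starting 4 h post-infection, against a vehicle control. Tail-blood Giemsa smears from day 4. Signs and body weight were followed. Sacrifice at 40% parasitemia; cure meant a negative smear at day 30. Kaplan–Meier, log-rank.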

[26] = Toxicity in BALB/c mouse infected with Plasmodium berghei ANKA expressing luciferase assessed as hypotrichosis at 25 to 100 mg/kg, po for 4 days measured up to 30 days; format: organism-based; settings: in vivo, 96 h, dose 25-100 mg/kg, time 4 day; summary of the method: as §7
[27] = Toxicity in BALB/c mouse infected with Plasmodium berghei ANKA expressing luciferase assessed as reduction in mobility at 25 to 100 mg/kg, po for 4 days measured up to 30 days; format: organism-based; settings: in vivo, 96 h, dose 25-100 mg/kg, time 4 day; summary of the method: as §7
[28] = Toxicity in BALB/c mouse infected with Plasmodium berghei ANKA expressing luciferase assessed as reduction in weight at 25 to 100 mg/kg, po for 4 days measured up to 30 days; format: organism-based; settings: in vivo, 96 h, dose 25-100 mg/kg, time 4 day; summary of the method: as §7
[29] = tested on: Plasmodium berghei; experiment: Antiplasmodial activity against Plasmodium berghei ANKA expressing luciferase infected in BALB/c mouse at 25 mg/kg, po for 4 days using monophosphate salt form of compound by Giemsa staining based microscopic analysis; format: functional, organism-based; settings: time 4.0 day; summary of the method: as §7

Structure (SMILES)	EC50 [1]	Ratio EC50 [2]	EC50 [3]	EC50 [4]	EC50 [5]	selectivity ratio [6]	Stabilty [7]	CLH [9]	Activity [12]	EC50 [13]	Activity [15]	Activity [16]	also measured
CN(C)CCNc1cc(/C=C/c2ccc(F)cc2)nc2ccc(Cl)cc12	591 nM	0.6	4.8 nM	8.7 nM	5330 nM	1110	47.1%	25.1 µL/min/mg	Active	2050 nM	Active	Active	t1/2 [8]: 55.2 min; Activity [10]: Active; Activity [11]: Active; inhibition [14]: Dose-dependent effect; Ratio EC50 [17]: 14
CN(C)CCNc1cc(/C=C/c2ccc(C(F)(F)F)cc2)nc2ccc(Cl)cc12	472 nM	0.6	10.9 nM	16.8 nM	11200 nM	1030	67.1%	13.3 µL/min/mg	Active	394 nM	Active	Active	Activity [18]: Active; Activity [19]: Active; Activity [20]: inactive; Activity [21]: inactive; Activity [22]: Active; inhibition [23]: inactive; MSD [24]: 30 days; Activity [25]: Non-Toxic; Activity [26]: Non-Toxic; Activity [27]: Non-Toxic; Activity [28]: Non-Toxic; Activity [29]: Active
